Laboratory results published in paper PMC6431256 (Biochemistry, 2018).

Target: full-length Pin1 (Pin1FL) (Homo sapiens, UniProt Q13526)
Experiment: NMR 15N-1H HSQC titration, binding to full-length Pin1
In short: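 15N-labeled Pin1FL and Pin1WW were expressed separately in M9 medium with 15NH4Cl, induced with 1 mM IPTG at OD600 0.5 for 4 h, and purified by Ni affinity and gel filtration (20 mM HEPES pH 7.5, 50 mM NaCl, 5 mM EDTA; Pin1FL with 1 mM TCEP). Unlabeled phosphopeptides (dialyzed into matching buffer) were titrated at 0–637 µM into 100 µM protein. 1H-15N HSQC spectra were recorded at 25 °C and 600 MHz. Apparent KD was fitted from chemical shift changes, with 15N weighted 0.17.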

Sequence of full-length Pin1 (Pin1FL) (Q13526 whole entry): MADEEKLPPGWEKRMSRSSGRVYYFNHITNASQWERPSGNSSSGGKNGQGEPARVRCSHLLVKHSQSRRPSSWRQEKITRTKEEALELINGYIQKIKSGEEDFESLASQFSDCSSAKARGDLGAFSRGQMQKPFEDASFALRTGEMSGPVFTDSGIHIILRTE

In the case of KVAKpSPKKAKAW [H1.5], the “interaction strength with Pin1 among H1 peptides” value (Pin1FL and Pin1WW, in words) is reported as “fairly low affinity” and the “apparent affinity for full-length Pin1 relative to WW domain” value (compared with Pin1WW) is reported as “decrease”.
